Test results taken from ChEMBL document CHEMBL1137254, “Structurally simple, potent, Plasmodium selective farnesyltransferase inhibitors that arrest the growth of malaria parasites” (J Med Chem, 2006).

What was measured:
[1] = biological target: T1, Protein farnesyltransferase (PFT) (Plasmodium falciparum, UniProt Q5EI73+Q5EI74); test: Inhibition of Plasmodium falciparum PFT; assay type: protein-complex assay
T1 sequence (Q5EI73 whole entry): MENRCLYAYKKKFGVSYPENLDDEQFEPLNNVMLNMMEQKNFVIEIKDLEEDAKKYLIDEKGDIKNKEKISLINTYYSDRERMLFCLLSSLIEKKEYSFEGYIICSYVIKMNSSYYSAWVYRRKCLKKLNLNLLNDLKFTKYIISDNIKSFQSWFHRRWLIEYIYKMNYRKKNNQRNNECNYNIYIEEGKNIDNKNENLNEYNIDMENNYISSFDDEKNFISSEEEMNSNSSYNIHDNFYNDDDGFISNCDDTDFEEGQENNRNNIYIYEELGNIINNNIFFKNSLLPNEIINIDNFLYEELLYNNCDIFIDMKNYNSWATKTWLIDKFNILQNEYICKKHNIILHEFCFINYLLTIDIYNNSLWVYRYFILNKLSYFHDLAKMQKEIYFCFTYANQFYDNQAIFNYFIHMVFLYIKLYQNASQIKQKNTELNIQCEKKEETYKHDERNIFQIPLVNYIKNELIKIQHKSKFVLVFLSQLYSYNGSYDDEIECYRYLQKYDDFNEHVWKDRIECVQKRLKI
T1 sequence (Q5EI74 whole entry): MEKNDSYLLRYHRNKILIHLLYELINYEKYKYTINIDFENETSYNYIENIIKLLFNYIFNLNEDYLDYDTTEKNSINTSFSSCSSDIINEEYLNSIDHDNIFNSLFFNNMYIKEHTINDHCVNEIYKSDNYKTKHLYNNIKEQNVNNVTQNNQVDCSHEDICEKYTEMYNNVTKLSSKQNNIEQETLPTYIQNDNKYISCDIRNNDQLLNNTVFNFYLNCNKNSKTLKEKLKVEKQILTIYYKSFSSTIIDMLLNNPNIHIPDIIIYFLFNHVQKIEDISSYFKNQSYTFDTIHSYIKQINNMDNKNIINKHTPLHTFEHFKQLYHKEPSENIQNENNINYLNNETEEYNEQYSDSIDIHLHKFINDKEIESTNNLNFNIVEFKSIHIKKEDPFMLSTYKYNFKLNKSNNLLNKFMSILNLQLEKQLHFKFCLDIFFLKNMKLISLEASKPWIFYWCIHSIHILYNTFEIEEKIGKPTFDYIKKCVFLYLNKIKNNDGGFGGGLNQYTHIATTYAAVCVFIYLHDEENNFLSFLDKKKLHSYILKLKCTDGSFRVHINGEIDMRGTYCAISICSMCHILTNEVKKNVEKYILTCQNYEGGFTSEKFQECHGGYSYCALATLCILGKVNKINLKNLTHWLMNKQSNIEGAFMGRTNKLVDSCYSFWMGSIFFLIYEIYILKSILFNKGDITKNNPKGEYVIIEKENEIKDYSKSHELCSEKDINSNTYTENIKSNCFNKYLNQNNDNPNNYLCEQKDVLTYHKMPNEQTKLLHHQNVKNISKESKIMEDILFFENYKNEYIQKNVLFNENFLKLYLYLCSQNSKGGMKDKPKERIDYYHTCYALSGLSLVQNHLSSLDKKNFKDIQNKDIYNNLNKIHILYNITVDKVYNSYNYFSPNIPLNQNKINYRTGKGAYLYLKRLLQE

[2] = AUC in rat at 50 mg/kg, po; assay type: ADME, organism-based; set-up: dose 50 mg/kg, route oral; details: plasma
Outline: (§1)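 Oral gavage at 50 mg/kg in 90% saline, 3% ethanol, 7% Tween; inhibitor concentration in plasma followed over 5 h. Values are averages of three animals per species (mice or rats). Reported parameters are AUC, Cmax, Tmax and elimination t1/2.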

[3] = Cmax in rat at 50 mg/kg, po; assay type: ADME, organism-based; set-up: dose 50 mg/kg, route oral; details: in vivo; outline: as §1
[4] = biological target: T2, Protein farnesyltransferase (PFT) (Plasmodium falciparum) (UniProt Q5EI73+Q5EI74); test: Inhibition of Plasmodium falciparum PFT at 50 nM
[5] = biological target: T2, Protein farnesyltransferase (PFT) (Plasmodium falciparum); test: Inhibition of Plasmodium falciparum PFT at 5 nM
[6] = Tmax in mouse at 50 mg/kg, po; assay type: ADME, organism-based; set-up: dose 50 mg/kg, route oral; details: in vivo; outline: as §1

SMILES: Cc1ccccc1CN(CCN(Cc1cncn1C)c1ccc(C#N)cc1)S(=O)(=O)c1cn(C)cn1
- IC50 [1]: 600 pM
- AUC [2]: 1.72 µM·h
- Cmax [3]: 1050 nM
- inhibition [4]: 99%
- inhibition [5]: 95%
- Tmax [6]: 40 min
